Active and inactive are the calls of the source. The calls are words filed in the database; no cut-off is given here.

The source of these data is ChEMBL document CHEMBL1123886 (J Med Chem, 1987).

For data set [1], the system named is P388/ADR. In words: Optimal dose required to inhibit the P388/ADR cells in vivo after intraperitoneal administration. Format: functional, Mus musculus. Also noted: unit: mg/kg/day.
Data set [2] is described as follows: Lipophilicity (Rm). Format: physicochemical.
For the next data set, the system named is poly[d(A-T)]. Nature of the data set: Binding constant for poly[d(A-T)] by ethidium bromide displacement.
Data set [3] has as its system P388. Nature of the data set: Optimal dose required to inhibit the P388 intraperitoneal administration. Format: functional, Mus musculus. Also noted: unit: mg/kg/day.
For a further data set, the species on record is Mus musculus. In words: Percent increase in life span of the drug treated tumor bearing animals vs nontreated tumor bearing controls was determined against P388/ADR cells;NA= not active. Format: functional, organism-based. The procedure, abridged: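 Mice were inoculated ip with 10^6 P388 or ADR/P388 cells. OD is the optimal dose in mg/kg per day. ILSmax is the % lifespan increase over untreated tumor-bearing controls at the OD; above 20% is significant. Long-term survival was scored at 50 days.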

Data set [4] is described as follows: The compound was evaluated for its acid dissociation constant. Format: ADME.
For data set [5], the system named is P388. In words: Percent increase in life span of the drug-treated tumor-bearing animals vs nontreated tumor-bearing controls with P388 leukemia cells. Format: functional, Mus musculus. The procedure, abridged:
(§1)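 Groups of 6. Optimal dose is in mg/kg per day. ILSmax is the % lifespan increase over untreated tumor-bearing controls at the optimal dose; above 20% counted significant. Cures are 50-day survivors.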

Data set [6] has as its system P388/ADR. Nature of the data set: Percent increase in life span, of the drug-treated tumor-bearing animals vs nontreated tumor-bearing controls with P388/ADR cells. Format: functional, Mus musculus. The procedure, abridged: as §1
Data set [7] deals with Lewis lung carcinoma cell line. In words: Optimal dose to inhibit the LL (Lewis lung carcinoma model) cells in vivo after intraperitoneal administration. Format: functional, Mus musculus. Set-up: unit: mg/kg/day. The essentials:
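Mice were inoculated iv with 10^6 Lewis lung carcinoma cells. OD is the optimal dose in mg/kg per day. Lifespan increase above 40% is significant, and long-term survival was scored at 60 days.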

The test system of another data set is L1210. Nature of the data set: Ability to inhibit the growth of leukemia L1210 cells in vitro. Format: functional, cell-based. The following applies: Mus musculus. The essentials: (§2)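 Cultured leukemia L1210 or human colon tumor HCT-8 cells were exposed to drug for 40 h.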
Data set [8] deals with Lewis lung carcinoma cell line. Nature of the data set: Percent increase in life span, of the drug-treated tumor-bearing animals vs nontreated tumor-bearing controls with LL (Lewis lung carcinoma model) cells. Format: functional, Mus musculus. The procedure, abridged: (§3)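 Groups of 6. Optimal dose is in mg/kg per day. ILSmax is the % lifespan increase over untreated tumor-bearing controls at the optimal dose; above 40% counted significant. Cures are 60-day survivors.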

The test system of a further data set is HCT-8. In words: Ability to inhibit the growth of human colon tumor HCT-8 cells in vitro. Format: functional, cell-based. The procedure, abridged: as §2
Data set [9] concerns Lewis lung carcinoma cell line. Nature of the data set: Percent increase in life span of the drug treated tumor bearing animals vs nontreated tumor bearing controls was determined against LL (Lewis lung carcinoma model) cells;NA= not active. Format: functional. The settings on record: Mus musculus. The procedure, abridged:
as §3

Turning to `COc1cc(NP(=O)(OC)OC)ccc1Nc1c2ccccc2nc2ccccc12`, the OD with P388/ADR [1] and with P388 [3] was 8.9 throughout. For the same compound, the Rm in data set [2] was 0.37. In addition, the Log K with poly[d(A-T)] was 6.18. Also, the ILS max result in the data set listed under Mus musculus was “inactive”. The pKa in data set [4] amounted to 8.21. Moreover, in the data set on P388 [5], the ILS max came out at 67.
`CNc1cc(NC(C)=O)ccc1Nc1c2ccccc2nc2ccccc12`: the OD with P388/ADR [1] and in the data set with P388 [3] was 65 in each case. For the same compound, in [2], the Rm came to 0.3. The Log K in the data set on poly[d(A-T)] was 6.79. For the same compound, in the data set listed under Mus musculus, the ILS max entry is “inactive”. The compound also displayed a pKa in [4] of 7.8. Also, in the data set with P388 [5], the ILS max is 96.
`COC(=O)Nc1ccc(Nc2c3ccccc3nc3ccccc23)c(OC)c1`: the OD in the data set with P388/ADR [1] was 45; with P388 [3], 30. In data set [2], the Rm was found to be 0.5. The same compound had a Log K in the data set on poly[d(A-T)] of 6.24. The ILS max in the data set with P388/ADR [6] turned out to be 33; in the data set on P388 [5] it was 86. The same compound gave a pKa in data set [4] of 7.93.
As to `CNc1cc(NC(=O)OC)ccc1Nc1c2ccccc2nc2cc([N+](=O)[O-])ccc12`, the OD in the data set with P388/ADR [1] was found to be 20; in the data set on P388 [3], 30; in data set [7], 65. The Rm in [2] is listed as 0.4. In the data set with poly[d(A-T)], this compound displayed a Log K of 6.58. Also, the ILS max result in the data set listed under Mus musculus is “inactive”. The IC50 with L1210 is 5060 nM. In addition, the ILS max in [8] worked out at 49; with P388 [5] it was 48.
`CNc1cc(NC(=O)OC)ccc1Nc1c2ccccc2nc2cc(I)ccc12`: the OD in the data set with P388/ADR [1] is recorded as 100; in the data set with P388 [3], 45; in data set [7], 65. This compound gave a Rm in [2] of 0.65. Further, the Log K in the data set with poly[d(A-T)] turned out to be 6.12. Further, the IC50 with HCT-8 stood at 350 nM; in the data set with L1210, 110 nM. The ILS max result in the data set listed under Mus musculus is “inactive”. In addition, the ILS max in data set [8] came to 68; in the data set on P388 [5] it was 92.
On to `COP(=O)(Nc1ccc(Nc2c3ccccc3nc3ccccc23)c(N(C)C)c1)OC`, for which the OD in the data set on P388/ADR [1] and in the data set on P388 [3] was 100 in each case. Besides, in data set [2], the Rm was determined as 0.44. The same compound gave a Log K with poly[d(A-T)] of 6.43. The ILS max entry in the data set filed under Mus musculus was “inactive”. Also, in [4], the pKa amounted to 8.17. Also, in the data set on P388 [5], the ILS max stood at 97.
In the case of `COc1cc(NC(C)=O)ccc1Nc1c2ccccc2nc2ccccc12`, the OD in the data set on P388/ADR [1] is 8.9; with P388 [3] it was 13.3. This compound also gave a Rm in data set [2] of 0.3. The compound further gave a Log K in the data set with poly[d(A-T)] of 6.1. The ILS max result in the data set filed under Mus musculus is “inactive”. The pKa in data set [4] came out at 7.79. Also, the ILS max in the data set with P388 [5] came out at 50.
On to `CNc1cc(NC(=O)OC)ccc1Nc1c2ccccc2nc2c(Cl)cccc12`, for which the OD in the data set with P388/ADR [1] came to 45; in the data set on P388 [3] it was 30; in [7], 65. In data set [2], this compound yielded a Rm of 0.42. Besides, the Log K with poly[d(A-T)] turned out to be 6.3. The ILS max result in data set [9] was “inactive”. Besides, the ILS max with P388/ADR [6] was found to be 22; in the data set with P388 [5], 30. Moreover, the IC50 in the data set with HCT-8 came out at 4500 nM; in the data set with L1210, 906 nM.
Regarding `CNc1cc(NC(=O)OC)ccc1Nc1c2ccc(F)cc2nc2c(OC)cccc12`, the OD with P388/ADR [1] was determined as 45; in the data set with P388 [3], 100; in data set [7], 45. For the same compound, the Rm in data set [2] came out at 0.45. The same compound came in with a Log K in the data set with poly[d(A-T)] of 6.27. The IC50 is 1600 nM with HCT-8 and 940 nM in the data set with L1210. For the same compound, the ILS max result in the data set listed under Mus musculus is “inactive”. The ILS max in [8] amounted to 52; with P388 [5], 125.
Take `COC(=O)Nc1ccc(Nc2c3ccccc3nc3ccccc23)c(N(C)C)c1`: the OD is given as 30 with P388/ADR [1] and 45 in the data set on P388 [3]. The compound further showed a Rm in data set [2] of 0.56. The Log K in the data set on poly[d(A-T)] came to 5.88. Also, the ILS max result in the data set listed under Mus musculus was “inactive”. The same compound yielded a pKa in [4] of 7.85. Also, in the data set on P388 [5], the ILS max stood at 20.
